# From PubChem BioAssay
# Hits are enriched below; roughly 3.4% of the tested compounds scored in any of these assays.
# PHOSPHO1 inh: PubChem AID 1565 | recombinant PHOSPHO1, absorbance phosphatase assay | inhibition, % at 13.3 µM | 290,000 compounds, 1.1% hits; in the data active means inhibition above about 60%
# Target sequence (Q8TCT1 whole entry, looked up): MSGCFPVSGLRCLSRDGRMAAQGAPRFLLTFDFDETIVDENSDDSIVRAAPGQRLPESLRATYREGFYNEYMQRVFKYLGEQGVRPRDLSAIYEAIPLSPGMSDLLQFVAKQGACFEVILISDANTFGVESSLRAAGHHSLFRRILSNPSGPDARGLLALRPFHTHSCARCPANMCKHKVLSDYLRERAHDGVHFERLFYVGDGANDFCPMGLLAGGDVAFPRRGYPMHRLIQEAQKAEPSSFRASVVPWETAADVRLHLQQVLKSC
# Runt-CBFb FRET: inhibitors of RUNX1 Runt–CBFb binding, primary screen, biochemical, FRET, Cerulean-Runt, Venus-CBFb, uHTS; Cerulean-Runt/Venus-CBFb FRET ratio 530/480, 1 h; inhibition, % at 20 µM; 220,000 compounds, 0.46% hits; AID 1496, 2009;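 active means inhibition over about 50% at 20 µM in the single-dose screen, limit read from the data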;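 further: 0% = DMSO wells and 100% = excess unlabeled CBFb competitor control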
#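 Schedule: protein complex preformed 1 h, compound exposure 1 h, room temperature, dark; test system: Cerulean-labeled Runt domain protein; amount: 100 nM per protein; buffer or medium: Tris 50 mM pH 7.5, KCl, K2SO4, 0.01% BSA; read-out: loss of energy transfer signal; detection: FRET fluorescence; controls: 5 µM unlabeled CBFb as full-inhibition high control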
# RanGTP-Impb inh: inhibitors of RanGTP-importin-beta interaction, primary screen, biochemical, FRET, CFP-Ran, YFP-importin-beta, homogeneous; cell-free CFP-Ran/YFP-importin-beta FRET ratio; inhibition, % (concentration not given with the values); 300,000 compounds, 1.1% hits;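 active means more than half of the replicate wells show a fall in the fluorescence ratio signal beyond about 16%, limit read from the data, passing the limit was not always enough; inconclusive means exactly half of the replicate wells pass the set limit; inactive means fewer than half of replicates pass the limit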;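 further: 0% = DMSO wells and 100% = Ran loaded with GDP instead of GTP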
# Efa HMGR inh: inhibitors of E. faecalis class II HMGR, primary screen, biochemical, Enterococcus faecalis | HMG-CoA reductase (Enterococcus faecalis, mvaE) | purified E. faecalis HMGR, NADPH absorbance 340 nm kinetic | inhibition, % at 10 µM | 190,000 compounds, 0.41% hits;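 active means inhibition above a set limit, the median over all tested compounds plus 3 SD, cut at about 9.5% in these data; inconclusive means no clear call, values can overlap the other calls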;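 further: enzyme runs in reverse so mevalonate oxidation gives rising NADPH absorbance; 0% = complete reaction with DMSO and 100% = background rate lacking mevalonate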
# Wee1 stabilizer: Wee1 degradation inhibitors, primary screen, cell-based, HeLa, Wee1K328M-luciferase, luminescence; Wee1-like protein kinase (Homo sapiens), P30291; HeLa Luc-Wee1K328M stability; 100% = proteasome inhibitor MG132 effect; reporter increase, % at 5 µM; 220,000 compounds, 1.2% hits;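 active means activation above the mean of all tested compounds plus 3 SD, set per screening run, cut at about 8.8% in these data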;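 further: cells exposed to compound for 20 h before luminescence read; 0% = DMSO alone and 100% = MG132 at 30 µM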
# Runt-SMMHC FRET: inhibitors of RUNX1 Runt–CBFb-SMMHC binding, primary screen, biochemical, FRET, Cerulean-Runt, Venus-CBFb-SMMHC, uHTS; Runt-related transcription factor 1 (Homo sapiens) + Core-binding factor subunit beta …; Cerulean-Runt/Venus-CBFb-SMMHC FRET ratio 530/480, 1 h; inhibition, % at 20 µM; 220,000 compounds, 0.74% hits; AID 1434, 2008;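 active means mean inhibition across duplicate retests at 20 µM reaching about 50%, limit read from the data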;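 further: 0% = DMSO wells and 100% = wells with excess untagged CBFb-SMMHC; inhibitors lower the FRET ratio by blocking Runt binding to CBFb-SMMHC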
# Starred values were filed as active, the others as inactive; ? = inconclusive; / = no result given; + = active, no number.
SMILES,PHOSPHO1 inh,Runt-CBFb FRET,RanGTP-Impb inh,Efa HMGR inh,Wee1 stabilizer,Runt-SMMHC FRET
COc1ccc(-c2csc(Nc3ccccc3)[n+]2CC(O)c2ccc([N+](=O)[O-])cc2)cc1 (stereo unspecified),-17,4,-1,/,9.3*,4
O=C(O)Cn1cnc2ccccc2c1=O,15,2,10,-1,9.6*,1
COC(=O)c1ccc2nc(NC(=O)C(C)C)sc2c1,-10,-1,30*,0,2,-2
Cc1nc2c(sc3nc(N4CCOCC4)c4c(c32)CC(C)(C)OC4)c(-c2ccccc2)c1C(=O)O,-10,14,23*,/,6,82
CCc1nnc2n1N=C(c1ccc(-c3cc(Cl)ccc3Cl)o1)CS2,90*,0,3,-10,0,-7
OCCNCCO,-13,/,-3,/,/,/
O=C(Nc1nc2c(F)cccc2s1)C1CC1,41,/,?,/,/,/
Cc1ccc(S(=O)(=O)C/N=C(/NC(=S)N(c2ccccc2)c2ccccc2)c2ccccc2)cc1,66*,2,-3,1,-1,-4
Cc1ccc(Nc2nc3ccccc3c(=O)s2)cc1C,-3,-4,3,0,10*,-7
COC(=O)c1ccc2nc(NC(=O)C3CC3)sc2c1,18,/,0,/,/,/
O=C(Nc1ccc2nc(-c3cccs3)c(-c3cccs3)nc2c1)N1CCOCC1,14,41,96*,-5,0,62*
O=S(=O)(NCC(c1cccnc1)N1CCN(Cc2ccccc2)CC1)c1cc(F)ccc1F (stereo unspecified),71*,/,-1,/,/,/
COc1ccc(NC(=O)c2ccc(COc3ccccc3Br)o2)cc1OC,-2,-8,4,-1,-2,-1
CCOC(=O)c1cc2c(=O)n3ccccc3nc2n(C(C)C)c1=NC(=O)c1c(-c2c(F)cccc2Cl)noc1C,-3,101*,90*,-1,0,63*
COc1ccccc1-c1cc(C(=O)NC(C)c2ccccc2)no1 (stereo unspecified),11,0,7,-3,3,-4
O=C(Nc1cccc(C(F)(F)F)c1)c1ccc2nc(-c3ccco3)c(-c3ccco3)nc2c1,24,1,47*,-6,-3,-13
COc1ccc(C(=O)N(C)CCCC2CCCC2)cc1OC1CCN(C(C)C)CC1,33,/,0,/,/,/
CC1CCCCN1C(=O)c1c(Cl)cnn1C (stereo unspecified),-16,/,/,/,/,/
O=C(NCC1CCN(C(=O)c2ccc([N+](=O)[O-])cc2)CC1)c1ccc([N+](=O)[O-])cc1,37,/,6,/,/,/
CCC1(c2ccc(Cl)cc2)NC(=S)N(c2ccc(C)c(C)c2)N1 (stereo unspecified),68*,12,2,/,1,4
CC1CN(S(=O)(=O)c2cccc(C(=O)NCCC3=CCCCC3)c2)CC(C)O1 (stereo unspecified),/,/,1,/,/,/
Cc1ccc(C)c(S(=O)(=O)NCc2ccc3c(c2)OCO3)c1,14,/,-2,/,/,/
CCN1C(=O)[C@H]2[C@@H](c3ccc(C)cc3)N3C(=O)N(c4cccc(Br)c4)C(=O)[C@@]3(CC(C)C)[C@H]2C1=O,/,/,-1,/,/,/
O=C(CN1CCc2ccccc2C1)Nc1ccc(OC(F)(F)F)cc1,-6,/,-1,/,/,/
O=C(/C=C/c1ccc(F)cc1)Nc1nc2ccccc2[nH]1,9,0,-3,-1,10*,0
SMILES,PHOSPHO1 inh,Runt-CBFb FRET,RanGTP-Impb inh,Efa HMGR inh,Wee1 stabilizer,Runt-SMMHC FRET
Cc1cccc(C)c1NC(=O)/C(C#N)=C/c1cccs1,-32,-1,1,0,-4,0
Cc1ccc2nc3nc(NCC4CCCO4)c(C(=O)NC4CCCCC4)cc3c(=O)n2c1 (stereo unspecified),-3,/,177*,6,-2,/
Cc1ccc(CN2CCN(CC(=O)N/N=C/c3ccccc3F)CC2)cc1,8,1,5,/,-1,-1
C/C(CC(=O)NC1CCCCC1)=N\NC(=O)COc1ccc(C)cc1Br,-40,-1,-1,28*,1,1
COC(=O)c1ccc(NC(=S)NNC(=O)c2ccccc2)cc1,-39,19,0,-1,-2,1
O=C(CCNS(=O)(=O)c1cccc2nsnc12)NC1CCCc2ccccc21 (stereo unspecified),-6,2,-1,4,2,2
COc1cc(C=O)c(-c2c(C=O)cc(OC)c3c2OCO3)c2c1OCO2,19,/,0,/,/,/
CCC(Sc1ncnc2c1c(-c1ccccc1)cn2-c1ccc(OC)cc1)C(=O)OC (stereo unspecified),-9,-4,?,-2,1,4
N#C/C(=C\c1ccccc1)C(=O)Nc1ccccn1,33,/,49*,/,/,/
COc1ccc(-c2cc(C(=O)Nc3ccccc3SC)no2)cc1,1,4,3,-6,-2,0
CCC(=O)N1CCc2cc(S(=O)(=O)CCC(=O)NCCc3ccc(S(N)(=O)=O)cc3)ccc21,34,/,0,/,/,/
Cc1cc(C(=O)CSc2nnc(-c3ccc(Cl)cc3)n2C)c(C)n1CC1CCCO1 (stereo unspecified),-82,/,0,0,-2,3
COc1ccc(Br)cc1C1CC(=O)N2CN(C)CSC2=C1C#N (stereo unspecified),48,20,-6,-4,-2,30
NC(=S)N/N=C/c1cn(-c2ccccc2)nc1-c1cccnc1,12,1,1,/,2,-2
Cc1ccc(N(C(=O)c2cccs2)C2C=CS(=O)(=O)C2)cc1 (stereo unspecified),12,1,5,-6,0,1
COCCSc1nnc(NC(=O)C(C)(C)C)s1,7,0,-2,-1,8.8*,4
CCN(CC(=O)Nc1c(F)cccc1F)C(=O)c1ccc(COc2ccccc2)cc1,/,/,-1,/,/,/
CCN(CC)C(=S)SSC(=S)N(CC)CC,89*,39,2,-8,1,41
CCOc1ccc(NC(=O)C(=O)NCc2ccncc2)cc1,68*,1,-3,-3,4,-2
CC(NC(=O)c1cc2c(=O)n3ccccc3nc2n(CC2CCCO2)c1=N)c1ccccc1 (stereo unspecified),39,/,+,/,/,/
Cc1ccc2nc3c(cc(C(=O)NCCN4CCOCC4)c(=N)n3CCCN3CCOCC3)c(=O)n2c1,27,/,143*,/,/,/
Cc1cccn2c(=O)c3cc(C(=O)NCC4CCCO4)c(=N)n(CCc4ccccc4)c3nc12 (stereo unspecified),46,/,176*,/,/,/
Cc1cccc2cc3c(NC(=O)C(C)(C)C)nn(CC(C)C)c3nc12,/,/,80*,/,/,/
